According to ChEMBL document CHEMBL1150166, “Cytotoxic 3,20-epoxy-ent-kaurane diterpenoids from Isodon eriocalyx var. laxiflora” (J Nat Prod, 2002):
≈ marks a conversion by molar mass, not a printed value.

What was measured:
T-24 = test: Cytotoxicity against human T24 cells after 72 hrs by SRB assay; details: T-24, 72 h
K562 = test: Cytotoxicity against human K562 cells after 48 hrs by MTT assay; format: functional, cell-based; details: K562, 48 h
How it was run: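 Log-phase K562 cells (5 × 10⁴ cells/mL) were exposed in quadruplicate to 10⁻⁴ to 10⁻⁸ g/L drug for 48 h at 37 °C under 5% CO₂. MTT (5 mg/mL) was then added for 4 h, and formazan was dissolved in 10% SDS/5% isobutanol/HCl for 12 h at room temperature. OD was read at 570 and 630 nm. Controls were saline or DMSO, with cisplatin as the positive control.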

A549 = test: Cytotoxicity against human A549 cells after 72 hrs by SRB assay; details: A549, 72 h

Row | Compound | IC50 (T-24) | IC50 (K562) | IC50 (A549)
1 | CC1(C)[C@H]2[C@H](O)C(=O)[C@@]34C[C@@H](CC[C@H]3[C@@]23CO[C@@H]1CC3=O)[C@@H](CO)C4=O [LAXIFLORIN K] | 1750 µg/mL (≈ 4840 µM) | 11.9 µg/mL (≈ 32.8 µM) | 
2 | C=C1[C@@H]2CC[C@@H]3[C@](C2)(C(=O)[C@@H](O)[C@@H]2C(C)(C)[C@H]4CC(=O)[C@@]32CO4)[C@@H]1O [LAXILORIN L] | 5.16 µg/mL (≈ 14.9 µM) | 1.13 µg/mL (≈ 3.25 µM) | 24.7 µg/mL (≈ 71.2 µM)
3 | C=C1C(=O)[C@]23C[C@H]1CC[C@H]2[C@]12CO[C@H](CC1=O)C(C)(C)[C@H]2[C@H](O)C3=O [LAXIFLORIN J] | 0.314 µg/mL (≈ 0.912 µM) | 0.473 µg/mL (≈ 1.37 µM) | 49.1 µg/mL (≈ 142 µM)
4 | C=C1C(=O)[C@]23C[C@H]1CC[C@H]2[C@]12CO[C@H](CC1=O)C(C)(C)C2=C(O)C3=O [MAOECRYSTAL P] | 0.0512 µg/mL (≈ 0.15 µM) | 0.132 µg/mL (≈ 0.386 µM) | 69.5 µg/mL (≈ 203 µM)
5 | C=C1[C@@H](OC(C)=O)[C@]23C[C@@]1(O)CC[C@H]2[C@]12CO[C@H](CC1=O)C(C)(C)[C@H]2[C@H](O)C3=O [LAXIFLORIN M] |  | 219 µg/mL (≈ 541 µM) | 
